# “And” between values parts separate entries of the source, which are not always exact repeats. Equal entries are not always repeated.
# Assays:
# [1] = Microsomal stability in CD1 mouse liver microsomes assessed as half life measured upto 60 mins in presence of NADPH by LC-MS analysis; details: for t1/2: mouse, microsomes, 1 h; for half-life at 1 h: CD1, mouse, liver microsomes
# [2] = Permeability of the compound at pH 7.4 incubated for 30 mins by UV plate reader based PAMPA assay; details: for permeability: pampa, pH 7.4, 0.5 h; for Papp at 0.5 h: PAMPA, pH 7.4
# [3] = Kinetic solubility of compound
# [4] = tested on: PC-3M; assay: Anticancer activity in human PC-3M cells expressing PTB/GFP fusion protein assessed as perinucleolar compartment disassembly and measured after 24 hrs by Hoechst 33342 staining based microscopic method; format: functional, cell-based
# Outline: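 Imaged by high-content microscopy. Nuclei with PNC spots ≥3 and >0 scored positive. PNC prevalence % = PNC-positive nuclei/total nuclei ×100, normalized to DMSO (0% activity) and 0% PNC (−100%). IC50 from concentration-response.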
# [5] = Cytotoxicity against human PC-3M cells expressing PTB/GFP fusion protein assessed as reduction in ATP level and measured after 24 to 48 hrs by ATPlite luminescence assay; format: toxicity, cell-based
# [6] = in vitro; details: human, PC-3M cells expressing PTB/GFP fusion protein
Compound,t1/2 [1] [min],permeability [2],solubility kinetic [3],IC50 ([4]; read-out: pIC50 (converted)) [µM],IC50 ([4]; read-out: IC50) [µM],half-life at 1 h [1] [min],Papp at 0.5 h [2] [×10⁻⁶ cm/s],IC50 [5] [µM],selectivity ratio [6]
N=c1c2c(-c3ccccc3)c(-c3ccccc3)n(Cc3ccccc3)c2ncn1C1CCC(=O)CC1,38.2,> 1000 10^-6 cm/s,75 µM and 36 µg/mL,0.302,,,,,
N=c1c2c(-c3ccccc3)c(-c3ccccc3)n(Cc3ccccc3)c2ncn1C1CCOCC1,29.6,> 1000 10^-6 cm/s,18 µM and 8.3 µg/mL,0.316,0.32,,,,
COc1cccc2c1C(=O)c1c(O)c3c(c(O)c1C2=O)C[C@@](O)(C(=O)CO)C[C@@H]3O[C@H]1C[C@H](N)[C@H](O)[C@H](C)O1 [DOXORUBICIN],,,,,0.86,,,0.66,
N=c1c2c(-c3ccccc3)c(-c3ccccc3)n(Cc3ccc(OC(F)(F)F)cc3)c2ncn1[C@H]1CC[C@H](O)CC1,,1246.89 10^-6 cm/s,,0.631,,120,,,
CC[C@@]1(O)C(=O)OCc2c1cc1n(c2=O)Cc2cc3ccccc3nc2-1 [CAMPTOTHECIN],,,,,0.19,,,0.48,2.5
N=c1c2c(-c3ccccc3)c(-c3ccccc3)n(Cc3ccccc3)c2ncn1[C@H](CO)Cc1ccccc1,5.5,< 1 10^-6 cm/s,,,> 20,,,,
COc1ccc(-c2c(-c3ccc(OC)cc3)n(Cc3ccccc3)c3ncn(CCO)c(=N)c23)cc1,73.2,> 1000 10^-6 cm/s,,,> 20,,,,
COCCn1cnc2c(c(-c3ccccc3)c(-c3ccccc3)n2Cc2ccccc2)c1=N,9.5,> 1000 10^-6 cm/s,,9.33,,,,,
N=c1c2c(-c3ccccc3)c(-c3ccccc3)n(Cc3ccccc3)c2ncn1CCNc1ccncc1,29.9,445.1 10^-6 cm/s,,6.61,,,,,
CN(C)CCCn1cnc2c(c(-c3ccccc3)c(-c3ccccc3)n2Cc2ccccc2)c1=N,,,,12.6,12.6,120,320,,
N=c1c2c3c(n(CCc4ccccc4)c2ncn1[C@H]1CC[C@H](O)CC1)CCCC3,86.5,204.6 10^-6 cm/s,,,> 20,,,,
N#Cc1c(-c2ccccc2)c(-c2ccccc2)n(Cc2ccccc2)c1N,13.3,62 10^-6 cm/s,,,> 20,,,,
Cc1c(C)n(Cc2ccccc2)c2ncn([C@H]3CC[C@H](O)CC3)c(=N)c12,,< 1 10^-6 cm/s,,,> 20,120,,,
N=c1c2c(-c3ccccc3)c(-c3ccccc3)n(Cc3ccccc3)c2ncn1C[C@@H]1CCCC[C@H]1O (relative stereo),2.4,> 1000 10^-6 cm/s,,2,,,,,

# Second part, led by results:
t1/2 [1] [min],permeability [2],solubility kinetic [3],IC50 ([4]; read-out: pIC50 (converted)) [µM],IC50 ([4]; read-out: IC50) [µM],half-life at 1 h [1] [min],Papp at 0.5 h [2] [×10⁻⁶ cm/s],Compound,IC50 [5] [µM],selectivity ratio [6]
14.3,1358 10^-6 cm/s,,2.95,,,,CN(C)CCn1cnc2c(c(-c3ccccc3)c(-c3ccccc3)n2Cc2ccccc2)c1=N,,
7.7,> 1000 10^-6 cm/s,,4.27,,,,N=c1c2c(-c3ccccc3)c(-c3ccccc3)n(Cc3ccccc3)c2ncn1CCCCO,,
,> 1000 10^-6 cm/s,> 132 µM and > 65 µg/mL,0.339,,120,,N=c1c2c(-c3ccccc3)c(-c3ccccc3)n(CCc3ccccc3)c2ncn1[C@H]1CC[C@H](O)CC1,,
2.9,> 1000 10^-6 cm/s,,,> 20,,,COc1ccc(CCn2cnc3c(c(-c4ccccc4)cn3Cc3ccccc3)c2=N)cc1OC,,
,,,,> 20,4.5,883,N=c1c2c3c(n(CCc4ccccc4)c2ncn1CCCO)CCCC3,,
16.3,> 1000 10^-6 cm/s,,33.9,,,,N=c1c2c(-c3ccccc3)c(-c3ccccc3)n(CC3CC3)c2ncn1CC1CCOCC1,,
16.5,> 1000 10^-6 cm/s,,,> 20,,,COc1ccc(-c2c(-c3ccc(OC)cc3)n(Cc3ccccc3)c3ncn(CC4CCOC4)c(=N)c23)cc1 (stereo not given),,
7.1,> 1000 10^-6 cm/s,,10.7,,,,N=c1c2c(-c3ccccc3)c(-c3ccccc3)n(Cc3ccccc3)c2ncn1CC1CCOCC1,,

# Source: ChEMBL document CHEMBL5154945, “Discovery and Optimization of Pyrrolopyrimidine Derivatives as Selective Disruptors of the Perinucleolar Compartment, a Marker of Tumor Progression toward Metastasis” (J Med Chem, 2022)
